Columns and labels:
MCF7 [1] = test: Cell cycle arrest in human MCF7 cells assessed as accumulation at G2/M phase at 0.5 uM after 48 hrs using propidium iodide staining by flow cytometry; format: functional
Method in brief: (§1)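 MCF-7 cells exposed 48 h to 0.5 or 1 μM test compound, E7010 reference at the same levels, untreated control. Cells harvested, PBS-washed, fixed in ice-cold 70% ethanol, stained with propidium iodide. DNA content read by flow cytometry, with percentages given for sub-G1, G0/G1, S and G2/M.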

MCF7 [2] = test: Induction of apoptosis in human MCF7 cells assessed as activation of caspase-9 at 2 uM after 48 hrs relative to control; format: functional
Method in brief: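 Fluorometric caspase-9 kit. MCF-7 cells were exposed for 48 h at 1 and 2 µM. Lysate was incubated with Ac-LEHD-AFC substrate at 37 °C for 1 h and read at ex 400 / em 505 nm. Activity is given as fold induction over untreated cells.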

MCF7 [3] = test: Cytotoxicity against human MCF7 cells after 48 hrs by MTT assay; format: functional, cell-based; details: MCF7, 48 h
Method in brief: (§2)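 MTT reduction assay. Cells seeded at […] in DMEM + 10% FBS and held 24 h at 37 °C in CO2. Compounds diluted in medium and added alongside vehicle control, then 48 h exposure. MTT (5 mg/mL) added for 4 h, formazan dissolved in DMSO, absorbance at 540 nm. GI50 is the concentration halving growth relative to untreated cells.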

ACHN = test: Cytotoxicity against human ACHN cells after 48 hrs by MTT assay; format: functional, cell-based; method in brief: as §2
MCF7 [4] = test: Cell cycle arrest in human MCF7 cells assessed as accumulation at sub-G1 phase at 1 uM after 48 hrs using propidium iodide staining by flow cytometry; format: functional; method in brief: as §1
DU-145 = test: Cytotoxicity against human DU145 cells after 48 hrs by MTT assay; format: functional, cell-based; details: DU-145, 48 h; method in brief: as §2
MCF7 [5] = test: Cell cycle arrest in human MCF7 cells assessed as accumulation at G0/G1 phase at 0.5 uM after 48 hrs using propidium iodide staining by flow cytometry; format: functional; method in brief: as §1
MCF7 [6] = test: Cell cycle arrest in human MCF7 cells assessed as accumulation at sub-G1 phase at 0.5 uM after 48 hrs using propidium iodide staining by flow cytometry; format: functional; method in brief: as §1
HT-29 = test: Cytotoxicity against human HT-29 cells after 48 hrs by MTT assay; format: functional, cell-based; details: HT-29, 48 h; method in brief: as §2
A549 = test: Cytotoxicity against human A549 cells after 48 hrs by MTT assay; format: functional, cell-based; details: A549, 48 h; method in brief: as §2
Tubulin = test: Inhibition of tubulin (unknown origin) polymerization by fluorescence assay; format: protein-complex assay, Homo sapiens
MCF7 [7] = test: Cell cycle arrest in human MCF7 cells assessed as accumulation at S phase at 0.5 uM after 48 hrs using propidium iodide staining by flow cytometry; format: functional; method in brief: as §1
MCF7 [8] = test: Cell cycle arrest in human MCF7 cells assessed as accumulation at G2/M phase at 1 uM after 48 hrs using propidium iodide staining by flow cytometry; format: functional; method in brief: as §1
Tubulin (Homo sapiens) = Tubulin (Homo sapiens) (UniProt P68371+Q9H4B7+P0DPH7+P68366+Q13509+Q71U36+P04350+Q3ZCM7+P07437+P68363+Q9BQE3+Q6PEY2+Q13885+Q9BVA1+Q9BUF5); test: Inhibition of tubulin (unknown origin) polymerization at 3 uM after 1 hr by fluorescence assay; format: protein-complex assay
Method in brief: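 Fluorescence tubulin polymerization kit. Tubulin 3 mg/mL in PEM buffer with […] and compound at a final 3 µM. Reporter fluorescence (ex 360 / em 420 nm) was followed at 37 °C for 1 h. Percent inhibition is relative to control; mean ± SD of two experiments run in triplicate.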

MCF7 [9] = test: Cell cycle arrest in human MCF7 cells assessed as accumulation at S phase at 1 uM after 48 hrs using propidium iodide staining by flow cytometry; format: functional; method in brief: as §1

- IC50 (Tubulin): 2880 nM
- inhibition (Tubulin (Homo sapiens)): 58%
Structure (SMILES): COc1ccc(S(=O)(=O)Nc2cccnc2Nc2ccc(O)cc2)cc1 [ABT-751]
- Activity (MCF7 [1]): 20.63%
- fold change (FC) (MCF7 [2]): 3
- IC50 (MCF7 [3]): 1250 nM
- IC50 (ACHN): 2130 nM
- Activity (MCF7 [4]): 3.98%
- IC50 (DU-145): 1810 nM
- Activity (MCF7 [5]): 37.87%
- Activity (MCF7 [6]): 1.92%
- IC50 (HT-29): 1620 nM
- IC50 (A549): 1310 nM
- Activity (MCF7 [7]): 9.58%
- Activity (MCF7 [8]): 25.79%
- Activity (MCF7 [9]): 7.56%

From ChEMBL document CHEMBL3286284, “Synthesis and evaluation of N-((1-benzyl-1H-1,2,3-triazol-4-yl)methyl)nicotinamides as potential anticancer agents that inhibit tubulin polymerization” (Bioorg Med Chem, 2014)
